The EC50 is the concentration that produces a half-maximal response. A word on the Kd: it is a measure of binding affinity in units of concentration. Low readings indicate higher affinity, high ones lower affinity. As usually defined, the inhibition is how much of the control response was suppressed.

The source of these data is paper PMC4793151 (Cell host & microbe, 2016).

The subject of data set [1] is H. pylori clinical isolates. As to the kind of experiment: RIA of Le^b binding of clinical isolates preincubated with DTT. The format is cell-based. Particulars: Helicobacter pylori, read-out: EC50, DTT-susceptibility of Le^b-binding.
In data set [2] the target is T1, BabA CBD of Alaskan strain A730 (Helicobacter pylori, UniProt O52269).
T1 sequence (O52269 45-480): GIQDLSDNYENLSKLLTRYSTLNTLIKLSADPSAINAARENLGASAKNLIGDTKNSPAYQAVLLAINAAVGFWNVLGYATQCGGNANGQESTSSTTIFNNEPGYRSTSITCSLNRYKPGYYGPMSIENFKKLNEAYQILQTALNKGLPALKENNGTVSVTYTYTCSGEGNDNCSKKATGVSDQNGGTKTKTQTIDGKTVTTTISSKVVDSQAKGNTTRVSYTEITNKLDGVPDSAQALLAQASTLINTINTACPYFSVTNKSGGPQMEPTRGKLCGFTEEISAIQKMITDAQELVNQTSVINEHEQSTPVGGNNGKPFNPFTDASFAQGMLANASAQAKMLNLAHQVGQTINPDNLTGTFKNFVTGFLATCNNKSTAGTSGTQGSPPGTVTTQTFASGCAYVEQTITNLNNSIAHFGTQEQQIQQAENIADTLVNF
The data set is described as follows: Monovalent binding affinity. The conditions noted are these: for Kd: A730. The essentials: (§1)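 BabA adhesin domain isoforms from strains A730 and P436, plus the strain 17875 reference domain, were expressed recombinantly in E. coli as outer-membrane- or periplasm-targeted proteins and purified by His-tag affinity. In vitro binding was measured by isothermal titration calorimetry: injection heats were integrated into a normalized binding isotherm.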

Data set [3] has as its system BabA^AD;DL1-S831. As to the kind of experiment: ITC of BabA^AD. The format is binding, Helicobacter pylori.
Data set [4] concerns human gastric mucosa sections. As to the kind of experiment: Pretreatment of gastric sections. It counts as cell-based. Particulars: up to 200 mg/mL NAC. The essentials:
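Human gastric mucosa sections were preincubated with N-acetylcysteine in SIA blocking buffer (0, 10, 20, 100, 200 mg/mL) for 2 hr at room temperature, then washed three times in PBS-Tween. FITC-labeled H. pylori 17875/Leb was applied for 2 hr and unbound cells were washed off with PBS-Tween. Bacterial binding was quantified digitally by microscopy.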

A further data set has as its system H. pylori. The data set is described as follows: H. pylori infection of Le^b-expressing transgenic mice. The format is in vivo. Particulars: 2 week, 40 mg/day/animal in drinking water.
For data set [5], the system named is FITC labeled H. pylori strain 17875/Leb. As to the kind of experiment: In vitro detachment of adherent H. pylori from human gastric mucosa sections. It counts as cell-based, Helicobacter pylori. Put shortly:
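Human gastric mucosa tissue sections were first given FITC-labeled bacteria with no NAC for 2 hr, then washed in PBS-Tween. Bound bacteria were then exposed to N-acetylcysteine dilutions in SIA blocking buffer (10, 20, 100, 200 mg/mL) for 1 hr at 37°C. Slides were washed again in PBS-Tween and remaining adherent bacteria were quantified digitally by microscopy.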

Data set [6] has the same test system. As to the kind of experiment: In vitro inhibition of H. pylori adherence to human gastric mucosa sections. The format is cell-based, Helicobacter pylori. Put shortly: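 FITC-labeled bacterial suspensions were mixed with N-acetylcysteine dilutions in SIA blocking buffer (0, 10, 20, 100 mg/mL) and incubated 1 hr at 37°C. They were then applied to human gastric mucosa tissue sections for 2 hr. Unbound cells were removed with PBS-Tween, and adherent bacteria were quantified digitally by microscopy relative to bacteria without NAC.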

Data set [7] concerns H. pylori strain 17875/Leb. The data set is described as follows: RIA of 125I-labeled Le^b binding to bacterial cells exposed to reducing agent. The format is cell-based, Helicobacter pylori. The conditions noted are these: 20 mg/mL NAC.
Data set [8] deals with T2, BabA^AD CL2 disulfide bond (Helicobacter pylori, UniProt O52269).
T2 sequence (O52269 45-480): T1 sequence (O52269 45-480)
The data set is described as follows: Quantitative MS of tryptic digests: CL2 disulfide reduction. It counts as biochemical.

A further data set addresses T3, full-length BabA (Helicobacter pylori, UniProt O52269).
T3 sequence (O52269 21-741): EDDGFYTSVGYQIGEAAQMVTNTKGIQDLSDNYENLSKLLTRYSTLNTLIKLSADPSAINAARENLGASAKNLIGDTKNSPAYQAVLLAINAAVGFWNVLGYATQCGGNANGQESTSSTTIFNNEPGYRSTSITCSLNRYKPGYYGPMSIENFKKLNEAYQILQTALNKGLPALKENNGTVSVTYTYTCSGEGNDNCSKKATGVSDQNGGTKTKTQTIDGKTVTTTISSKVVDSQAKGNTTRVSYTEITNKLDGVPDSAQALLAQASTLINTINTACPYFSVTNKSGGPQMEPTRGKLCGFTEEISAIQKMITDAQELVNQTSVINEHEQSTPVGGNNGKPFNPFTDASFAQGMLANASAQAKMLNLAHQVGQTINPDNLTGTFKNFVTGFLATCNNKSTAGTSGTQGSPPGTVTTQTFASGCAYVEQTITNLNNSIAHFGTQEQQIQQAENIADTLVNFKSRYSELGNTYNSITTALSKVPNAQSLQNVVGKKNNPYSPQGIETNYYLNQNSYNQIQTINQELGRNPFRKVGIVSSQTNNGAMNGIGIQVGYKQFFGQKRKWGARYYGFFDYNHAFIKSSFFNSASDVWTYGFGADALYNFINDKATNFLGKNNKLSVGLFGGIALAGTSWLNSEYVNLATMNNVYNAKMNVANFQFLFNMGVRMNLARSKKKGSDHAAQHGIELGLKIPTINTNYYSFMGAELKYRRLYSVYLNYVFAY
The data set is described as follows: SPR of full-length BabA on Le^b-coated chip. It counts as binding. Put shortly: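 Surface plasmon resonance on a chip carrying immobilized Leb. Full-length BabA was flowed over it at 500, 250, 125, 62.5, 31.3 and 15.7 nM. Raw sensorgrams were fitted to binding curves to derive Kd, the association rate constant ka and the dissociation rate constant kd, each reported with a ± spread.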

The test system of data set [9] is BabA CBD of Peruvian strain P436. As to the kind of experiment: Monovalent binding affinity. Details: species or system Helicobacter pylori. Particulars: P436 versus 17875 BabA. The essentials:
as §1

In data set [10] the test system is BabA^AD;DL1-S831. The data set is described as follows: SPR competition of BabA^AD. The format is binding, Helicobacter pylori. The conditions noted are these: 2-fold dilution series from 5 mM to 1 μM.
The next data set concerns BabA. Particulars: ref Borén et al., 1993; cited from earlier work.
The target in data set [11] is T4, strain 17875 BabA adhesin domain (BabA^AD), residues 25-460 (Helicobacter pylori strain 17875, strain).
T4 chain: T1 sequence (O52269 45-480)
As to the kind of experiment: crystal structure.

Turning to `O[C@@H](CS)[C@@H](O)CS` (racemic) [DTT, dithiothreitol], the EC50 in data set [1] was in the range of 2000 to 10000 µM.
With `CC(=O)N[C@H]1[C@@H](O[C@H]2[C@@H](O)[C@@H](CO)O[C@@H](O[C@H]3[C@H](O)[C@@H](CO)O[C@@H](O[C@H]4[C@@H](O)[C@@H](CO)O[C@@H](O[C@H]5[C@H](O)[C@@H](O)C(O)O[C@@H]5CO)[C@@H]4O)[C@@H]3NC(C)=O)[C@@H]2O[C@@H]2O[C@@H](C)[C@@H](O)[C@@H](O)[C@@H]2O)O[C@H](CO)[C@H](O)[C@@H]1O` (stereo partly shown) [A6-1, A type 1 hexasaccharide], the Kd in data set [2] stood at 305 µM.
On to `CC(=O)N[C@H]1[C@H](O[C@H]2[C@@H](O)[C@@H](CO)O[C@@H](O[C@H]3[C@H](O)[C@@H](O)C(O)O[C@@H]3CO)[C@@H]2O)O[C@H](CO)[C@@H](O[C@@H]2O[C@@H](C)[C@@H](O)[C@@H](O)[C@@H]2O)[C@@H]1O[C@@H]1O[C@H](CO)[C@H](O)[C@H](O[C@H]2O[C@H](CO)[C@H](O)[C@H](O)[C@H]2O)[C@H]1O[C@@H]1O[C@@H](C)[C@@H](O)[C@@H](O)[C@@H]1O` (stereo partly shown) [BLe^b7], for which binding in data set [2] was characterised by a dissociation constant (Kd) of 93 µM. In addition, the ITC binding result in the data set on BabA^AD;DL1-S831 [3] (titration) is “no binding heat signal”.
Consider `CC(=O)N[C@@H](CS)C(=O)O` [NAC, N-acetyl-L-cysteine], for which, in data set [4], the “effect of section pretreatment on bacterial binding” value is reported as “did not affect bacterial binding”. For the same molecule, the “fold lower neutrophil recruitment to the gastric mucosa” value in the data set on H. pylori was determined as 13 fold. The “fold reduction in H. pylori epithelial adherence” value with H. pylori is given as 2 fold. Also, the bacterial detachment entry in data set [5] (10 mg/mL NAC on sections with bound bacteria) is “undetectable”; in [5] (20 mg/mL NAC on sections with bound bacteria), 50%; in data set [5] (200 mg/mL NAC on sections with bound bacteria), “over 90%”. Moreover, the adherent bacteria in data set [6] (10 mg/mL NAC preincubation) is 14%; in data set [6] (20 mg/mL NAC preincubation), “less than 5%”. In addition, in data set [6] (20 mg/mL NAC, bacteria preincubated), the “inhibition of bacterial adherence” value is “almost eliminated”. Besides, in data set [6] (Helicobacter pylori, read-out: inhibition of bacterial adherence), the inhibition at 10000 µg/mL amounted to 86%. Moreover, the “BabA-Le^b binding after incubation of bacteria” value in data set [7] is reported as “inactivated”. Moreover, in data set [8], the EC50 was 55100 µM.
With Le^b hexasaccharide, the figures for the “fold loss in monovalent binding affinity” value in [2] (A730 versus 17875 BabA) and in data set [9] were approximately 20 fold and approximately 15 fold, respectively. In addition, the “association rate constant ka” value at full-length BabA is 610000 ± 140000 M⁻¹ s⁻¹. This molecule returned a Kd at full-length BabA (full-length protein) of 0.00039 µM. Besides, the “Le^b binding of S831 DL1 graft” value with BabA^AD;DL1-S831 [3] (Figures 7B and S7A) is “active”. The “suppression of binding to Le^b-coated SPR chip by soluble glycan” value in the data set with BabA^AD;DL1-S831 [10] is “suppressed”. Also, in the data set on BabA, the “fold stronger binding to Le^b versus type 1 H neoglycoconjugates” value is “about 2 fold”.

B1: Nb-ER14 (VHH)
VHH: QVQLQESGGGLVQPGGSLRLSCAASGSIYSLIAMGWYRQAPGKEHELVATISSGSTTYYADSVKGRFTISRDNAKNTLYLQMNSLKPEDTAMYYCAAYSDRLTDCSNCEADYWGQGTQVTVS
In the case of B1, in data set [11], the binding result is reported as “binds”.

B2: Nb-ER19 (VHH)
VHH: QVQLQESGGGLVQPGGSLRLSCAASGSIFSGNVMGWYRQAPGKLREWVAAITPQGVPNYADSVKGRFTISRDNAKNMLYLQMSSLKPEDTALYYCNRLPNYRSWGQGTQVTVSS
B2: in [11], the binding result is on record as “binds”.
